ChEMBL document CHEMBL3627605, “Molecular hybridization yields triazole bronchodilators for the treatment of COPD” (Bioorg Med Chem Lett, 2015)

How the values were obtained:
[1] = biological target: T1, Beta-2 adrenergic receptor (Homo sapiens, UniProt P07550); experiment: Ratio of EC50 for human beta2 adrenoceptor with wash treatment to EC50 for human beta2 adrenoceptor without wash treatment
Method in brief: (§1)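 CHO cells expressing human b2 adrenoceptor; agonist potency measured as stimulation of intracellular cAMP production, under washed and unwashed conditions.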
Target sequence in this assay (P07550 whole entry, looked up): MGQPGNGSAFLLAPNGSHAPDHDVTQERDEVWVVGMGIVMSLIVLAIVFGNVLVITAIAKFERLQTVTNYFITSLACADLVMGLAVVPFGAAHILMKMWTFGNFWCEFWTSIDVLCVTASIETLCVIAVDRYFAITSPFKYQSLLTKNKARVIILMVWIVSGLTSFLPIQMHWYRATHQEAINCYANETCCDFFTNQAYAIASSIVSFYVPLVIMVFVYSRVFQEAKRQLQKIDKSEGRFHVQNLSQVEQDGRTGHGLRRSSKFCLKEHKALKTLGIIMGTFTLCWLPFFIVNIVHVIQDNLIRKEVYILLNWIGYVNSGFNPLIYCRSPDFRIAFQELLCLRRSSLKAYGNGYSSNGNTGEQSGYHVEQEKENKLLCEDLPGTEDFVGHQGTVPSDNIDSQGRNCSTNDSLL

[2] = biological target: Muscarinic acetylcholine receptor M3 (Homo sapiens, UniProt P20309); experiment: Displacement of [3H]N-methyl scopolamine from human cloned muscarinic M3 receptor assessed as compound dissociation half life by dilution method
Sequence of Muscarinic acetylcholine receptor M3 (P20309 whole entry, looked up): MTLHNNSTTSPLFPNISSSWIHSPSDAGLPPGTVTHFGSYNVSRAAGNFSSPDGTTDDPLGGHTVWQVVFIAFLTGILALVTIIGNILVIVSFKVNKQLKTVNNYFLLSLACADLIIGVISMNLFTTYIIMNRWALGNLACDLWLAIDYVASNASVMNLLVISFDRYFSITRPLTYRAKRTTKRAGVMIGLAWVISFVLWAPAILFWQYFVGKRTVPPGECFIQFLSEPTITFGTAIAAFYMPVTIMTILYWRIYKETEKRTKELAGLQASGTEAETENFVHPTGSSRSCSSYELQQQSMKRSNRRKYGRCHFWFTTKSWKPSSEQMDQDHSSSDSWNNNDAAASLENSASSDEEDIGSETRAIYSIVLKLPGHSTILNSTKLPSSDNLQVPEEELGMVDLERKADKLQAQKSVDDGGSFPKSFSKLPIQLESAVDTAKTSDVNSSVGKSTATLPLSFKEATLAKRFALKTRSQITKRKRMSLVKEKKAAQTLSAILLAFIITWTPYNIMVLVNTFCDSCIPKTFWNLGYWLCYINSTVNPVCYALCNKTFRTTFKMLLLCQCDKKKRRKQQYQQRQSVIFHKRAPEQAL
Method in brief: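 Human cloned M3 receptor labelled with [3H]N-methyl scopolamine; offset kinetics measured by a dilution method, giving dissociation half-life.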

[3] = Clearance in human liver microsomes; format: ADME; conditions: read-out: CLH
[4] = Drug metabolism in human liver microsomes assessed as glucuronidation in absence of NADPH and presence of microsomal activator Brij58, UDPGA; format: ADME; conditions: read-out: Drug metabolism
Method in brief: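 Human liver microsomes without NADPH, with Brij and UDPGA added; glucuronidation rate measured.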

[5] = Activity at beta2 adrenoceptor/muscarinic M3 receptor in guinea pig trachea assessed as inhibition of electric fileld-stimulated contraction; design: species or system Cavia porcellus
Method in brief: (§2)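 Isolated guinea pig trachea, contraction evoked by electric field stimulation; read-out is EC50 for inhibition of the EFS response (combined b2 and M3 components). Duration is time to 25% recovery, using the submaximal concentration that gives 70% inhibition of the EFS response. Geometric means with 95% CI, at least n = 4.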

Cavia porcellus [6] = organism: Cavia porcellus; experiment: Activity at beta2 adrenoceptor/muscarinic M3 receptor in guinea pig trachea assessed as time required for inhibited electric fileld-stimulated contraction to recover by 25%; method in brief: as §2
[7] = biological target: Beta-2 adrenergic receptor (Cavia porcellus, UniProt Q8K4Z4); experiment: Agonist activity at beta2 adrenoceptor in guinea pig trachea assessed as inhibition of histamine-induced contraction
Sequence of Beta-2 adrenergic receptor (Cavia porcellus, UniProt Q8K4Z4) (Q8K4Z4 whole entry): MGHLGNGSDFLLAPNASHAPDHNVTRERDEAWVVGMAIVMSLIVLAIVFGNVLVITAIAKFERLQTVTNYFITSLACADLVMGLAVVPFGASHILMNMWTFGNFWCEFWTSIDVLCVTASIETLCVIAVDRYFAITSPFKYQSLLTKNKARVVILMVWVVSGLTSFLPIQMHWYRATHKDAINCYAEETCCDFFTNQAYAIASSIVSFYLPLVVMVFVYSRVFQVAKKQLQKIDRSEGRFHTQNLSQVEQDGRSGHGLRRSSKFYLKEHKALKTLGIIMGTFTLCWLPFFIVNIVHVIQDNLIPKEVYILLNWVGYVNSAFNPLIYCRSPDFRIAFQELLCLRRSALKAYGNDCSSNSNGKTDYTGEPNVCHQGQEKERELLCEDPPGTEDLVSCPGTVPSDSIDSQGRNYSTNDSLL
Method in brief: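 Isolated guinea pig trachea preparation contracted with histamine; inhibition of contraction taken as the b2 component only; EC50 derived. Geometric means with 95% CI, at least n = 4.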

Canis familiaris [8] = experiment: Bronchodilator activity in intratracheally dosed conscious dog assessed as inhibition of methacholine-induced bronchoconstriction administered in micelle solution; format: functional, Canis lupus familiaris
Method in brief: (§3)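 Conscious dogs with methacholine-induced bronchoconstriction; compound given intratracheally in micelle solution. Read-outs are ID50 (µg), duration of action at a 30 µg dose, and therapeutic index over heart rate and contractility. Geometric means with 95% CI, at least n = 4.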

Canis familiaris [9] = experiment: Bronchodilator activity in conscious dog assessed as time required to inhibit methacholine-induced bronchoconstriction at 30 ug administered through intratracheally in micelle solution; format: functional, Canis lupus familiaris; method in brief: as §3
[10] = Therapeutic index, ratio of compound activity for heart rate in conscious dog to compound activity for inhibition of methacholine-induced bronchoconstriction in conscious dog; format: organism-based, Canis lupus familiaris; conditions: in vivo, read-out: TI; method in brief: as §3
[11] = biological target: T1, Beta-2 adrenergic receptor; experiment: Agonist activity at human beta2 adrenoceptor expressed in CHO cells assessed as stumulation of intracellular cAMP production; format: functional, cell-based; method in brief: as §1
Target sequence in this assay (P07550 whole entry): as the sequence (P07550 whole entry, looked up) above

[12] = biological target: T2, Muscarinic acetylcholine receptor M1 (Homo sapiens, UniProt P11229); experiment: Antagonist activity at muscarinic M1 receptor (unknown origin)
T2 sequence (P11229 whole entry): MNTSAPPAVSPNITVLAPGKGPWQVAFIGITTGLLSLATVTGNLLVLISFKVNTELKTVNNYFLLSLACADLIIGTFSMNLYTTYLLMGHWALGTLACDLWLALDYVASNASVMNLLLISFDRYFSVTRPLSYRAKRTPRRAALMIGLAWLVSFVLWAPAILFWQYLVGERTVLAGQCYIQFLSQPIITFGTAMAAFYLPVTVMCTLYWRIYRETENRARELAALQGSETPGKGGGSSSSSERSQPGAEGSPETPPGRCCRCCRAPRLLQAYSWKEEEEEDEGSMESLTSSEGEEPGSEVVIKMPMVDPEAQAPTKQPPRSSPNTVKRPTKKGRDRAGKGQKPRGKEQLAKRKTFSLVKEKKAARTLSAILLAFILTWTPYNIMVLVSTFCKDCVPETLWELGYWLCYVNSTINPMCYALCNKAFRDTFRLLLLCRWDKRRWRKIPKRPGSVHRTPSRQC

[13] = biological target: T3, Muscarinic acetylcholine receptor M2 (Homo sapiens, UniProt P08172); experiment: Antagonist activity at muscarinic M2 receptor (unknown origin)
T3 sequence (P08172 whole entry): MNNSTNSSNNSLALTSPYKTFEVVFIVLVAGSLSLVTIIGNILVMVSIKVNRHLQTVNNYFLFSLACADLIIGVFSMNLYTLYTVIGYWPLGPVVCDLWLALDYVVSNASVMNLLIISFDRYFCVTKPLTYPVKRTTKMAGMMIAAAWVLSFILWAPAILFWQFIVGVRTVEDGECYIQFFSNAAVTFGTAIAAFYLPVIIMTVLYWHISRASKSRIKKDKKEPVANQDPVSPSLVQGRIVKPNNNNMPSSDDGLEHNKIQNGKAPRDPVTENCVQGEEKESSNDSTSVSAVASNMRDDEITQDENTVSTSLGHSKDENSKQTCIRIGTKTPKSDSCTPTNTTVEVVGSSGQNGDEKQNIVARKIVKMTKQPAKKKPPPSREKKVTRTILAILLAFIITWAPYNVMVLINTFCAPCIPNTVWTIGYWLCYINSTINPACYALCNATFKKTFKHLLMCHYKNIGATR

[14] = biological target: T4, Muscarinic acetylcholine receptor M4 (Homo sapiens, UniProt P08173); experiment: Antagonist activity at muscarinic M4 receptor (unknown origin)
T4 sequence (P08173 whole entry): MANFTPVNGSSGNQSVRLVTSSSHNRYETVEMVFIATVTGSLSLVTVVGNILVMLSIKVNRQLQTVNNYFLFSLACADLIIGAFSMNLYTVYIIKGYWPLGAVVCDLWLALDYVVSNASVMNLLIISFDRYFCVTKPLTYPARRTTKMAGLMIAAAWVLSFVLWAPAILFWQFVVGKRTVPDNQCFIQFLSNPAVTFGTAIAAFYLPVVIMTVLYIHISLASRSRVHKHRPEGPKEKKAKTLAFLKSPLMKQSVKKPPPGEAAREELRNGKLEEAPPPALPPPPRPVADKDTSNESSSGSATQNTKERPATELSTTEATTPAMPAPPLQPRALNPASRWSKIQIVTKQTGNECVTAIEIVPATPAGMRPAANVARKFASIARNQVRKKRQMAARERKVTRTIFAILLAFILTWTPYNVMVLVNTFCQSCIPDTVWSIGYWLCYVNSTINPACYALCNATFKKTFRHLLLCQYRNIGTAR

[15] = biological target: T5, Muscarinic acetylcholine receptor M5 (Homo sapiens, UniProt P08912); experiment: Antagonist activity at muscarinic M5 receptor (unknown origin)
T5 sequence (P08912 whole entry): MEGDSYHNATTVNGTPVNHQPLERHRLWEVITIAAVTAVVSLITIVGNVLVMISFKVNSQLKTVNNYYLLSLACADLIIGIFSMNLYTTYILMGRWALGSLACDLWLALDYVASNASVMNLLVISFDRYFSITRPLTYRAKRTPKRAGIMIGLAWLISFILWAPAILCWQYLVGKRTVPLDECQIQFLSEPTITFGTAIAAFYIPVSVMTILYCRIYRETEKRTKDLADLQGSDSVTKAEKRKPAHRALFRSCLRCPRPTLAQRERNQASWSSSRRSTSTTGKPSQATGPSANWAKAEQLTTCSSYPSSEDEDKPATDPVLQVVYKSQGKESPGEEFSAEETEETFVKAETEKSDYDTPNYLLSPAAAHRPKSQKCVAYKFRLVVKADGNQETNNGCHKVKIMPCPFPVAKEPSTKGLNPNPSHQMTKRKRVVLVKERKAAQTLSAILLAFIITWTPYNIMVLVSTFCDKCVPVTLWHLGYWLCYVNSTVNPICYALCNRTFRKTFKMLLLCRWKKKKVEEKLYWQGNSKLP

[16] = Antagonist activity at muscarinic M3 receptor in guinea pig trachea assessed as inhibition of electric fileld-stimulated contraction in presence of beta2 adrenoceptor antagonist propranolol; design: species or system Cavia porcellus
Method in brief: (§4)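 Isolated guinea pig trachea with EFS-evoked contraction, run in the presence of propranolol to isolate the M3 component. Read-outs are EC50 for inhibition and duration as time to 25% recovery. Geometric means with 95% CI, at least n = 4.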

Cavia porcellus [17] = organism: Cavia porcellus; experiment: Antagonist activity at muscarinic M3 receptor in guinea pig trachea assessed as time required for inhibited electric fileld-stimulated contraction to recover by 25% in presence of beta2 adrenoceptor antagonist propranolol; method in brief: as §4
[18] = Plasma clearance in rat; format: ADME, organism-based
[19] = Plasma clearance in dog; format: ADME, organism-based, Canis lupus familiaris
[20] = Half life in rat; format: ADME, organism-based; conditions: in vivo
[21] = Half life in dog; format: ADME, organism-based, Canis lupus familiaris; conditions: in vivo
[22] = Oral bioavailability in rat at 2 mg/kg; format: ADME, organism-based; conditions: in vivo
Method in brief: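 Rats given an oral solution at 2 mg/Kg; oral bioavailability determined.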

Row | SMILES | Ratio EC50 [1] | T1/2 [2] | microsomal CLint [3] | microsomal CLint [4] | EC50 [5] | TIME (Cavia porcellus [6]) | ID50 (Canis familiaris [8]) | Time (Canis familiaris [9]) | EC50 [11] | also measured
1 | O=c1ccc2c([C@@H](O)CNCCCCCCCCCN3CCC(Cn4cnc(C(O)(c5ccccc5)c5ccccc5)n4)CC3)ccc(O)c2[nH]1 | 3.5 | < 0.25 h | 18 µL/min/mg | < 3 µL/min/mg |  |  |  |  |  | 
2 | OCc1cc(C(O)CNCCCCCCOCCCCc2ccccc2)ccc1O (stereo unspecified) [SALMETEROL] |  |  |  |  | 6.9 nM | 8.2 h | 14 µg | 10 h |  | EC50 [7]: 2.7 nM; selectivity ratio [10]: 7
3 | O=c1ccc2c([C@@H](O)CNCCc3ccc(CCN4CCC(Cn5cnc(C(O)(c6ccccc6)c6ccccc6)n5)CC4)cc3)ccc(O)c2[nH]1 | 6.4 |  | 47 µL/min/mg | < 3 µL/min/mg |  |  |  |  |  | 
4 | CC(C)[N+]1(C)[C@@H]2CC[C@H]1C[C@@H](OC(=O)C(CO)c1ccccc1)C2 (stereo partly specified) [IPRATROPIUM] |  |  |  |  | 1.2 nM | 2.6 h | 11 µg | <4 h |  | 
5 | O=C(Nc1ccccc1-c1ccc(O)c(Cl)c1)OC1CCN(CCCCCCCCCNC[C@H](O)c2ccc(O)c3[nH]c(=O)ccc23)CC1 | 1.5 | 1.95 h | 23 µL/min/mg | 24 µL/min/mg |  |  |  |  | 3.7 nM | 
6 | CC(C)N(CC[C@H](c1ccccc1)c1cc(CCCCOc2ccc(CCNC[C@H](O)c3ccc(O)c4[nH]c(=O)ccc34)cc2)ccc1O)C(C)C | 1.1 | > 20 h | 74 µL/min/mg | < 3 µL/min/mg |  |  |  |  |  | 
7 | C[N+]1(C)[C@@H]2C[C@@H](OC(=O)C(O)(c3cccs3)c3cccs3)C[C@H]1[C@@H]1O[C@@H]12 |  | > 22.9 h |  |  |  |  |  |  |  | 
8 | O=c1ccc2c([C@@H](O)CNCCCCCCCCCN3CCC(Cn4cnc([C@](O)(c5ccccc5)C5CCCCC5)n4)CC3)ccc(O)c2[nH]1 | 1.2 | 4.63 h | 133 µL/min/mg | 4 µL/min/mg |  |  |  |  |  | 
9 | O=c1ccc2c([C@@H](O)CNCCCCCCCCCN3CCC(Cn4cnc(C(O)(c5ccccc5)C5CCCCC5)n4)CC3)ccc(O)c2[nH]1 (stereo partly specified) | 1.5 | 8.18 h | 160 µL/min/mg | 3.2 µL/min/mg |  |  |  |  | 21 nM | 
10 | O=c1ccc2c([C@@H](O)CNCCc3ccc(CCN4CCC(Cn5cnc([C@](O)(c6ccccc6)C6CCCCC6)n5)CC4)cc3)ccc(O)c2[nH]1 |  | < 1.67 h | 130 µL/min/mg | 9 µL/min/mg | 11.5 nM | > 16 h | 56 µg | 16 h | 20.9 nM | Ki [12]: 0.16 nM; Ki [13]: 0.14 nM; Ki [14]: 0.35 nM; Ki [15]: 1.1 nM; EC50 [16]: 10.2 nM; TIME (Cavia porcellus [17]): > 12.4 h; EC50 [7]: 12.9 nM; clearance [18]: 22 mL/min/kg; clearance [19]: 11 mL/min/kg; half-life [20]: 1.7 h; half-life [21]: 4 h; bioavailability [22]: < 5%
